Source: PubChem (several laboratories)
Shown are actives, neighbours in structure and some others; about 9.4% of the full set was active somewhere.
Lmaj promast: inhibitors of Leishmania major promastigote growth; Leishmania major promastigotes, resazurin fluorescence viability; inhibition, % at 10 µM; actives 9% (n = 200,000); AID 1063; in the data active means inhibition above about 50%;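 further: promastigotes grown with compound for 44 hours at 28 °C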
CSC inhib: blocks cancer stem cells. cancer stem cell-like cells viability, luminescence. inhibition, % at 7.5 µM. actives 1.1% (n = 300,000); in the data active means inhibition above about 75%; inconclusive means no clear call, values can overlap the other calls; tested in HMLE shEcad cells
SKKanGAS inh: inhibitors of SKKanGAS S. pyogenes growth in kanamycin (SK-promoter or general growth effect); BacTiter-Glo, 6 h; inhibition, % at 7.5 µM; actives 1.3% (n = 300,000);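 active means mean replicate score, as percent of positive control median, at least 50; inconclusive means mean below 50 but one replicate at or above 50; inactive means mean and every replicate below 50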;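 further: strain carries kanamycin resistance gene driven by streptokinase promoter and grows in 40 µg/ml kanamycin; loss of luminescence reflects streptokinase promoter inhibition or plain growth inhibition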
Beta cell apopt: blocks beta cell apoptosis; AID 435005; protection from apoptosis, % (test concentration not listed); INS-1E cytokine-induced death, ATP luminescence, 48 h; percent of positive-control rescue, neutral wells zero; actives 0.8% (n = 300,000);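 active means Every replicate reaches about 75%, or at least half do and their mean reaches it too, limit read from the data; inconclusive means At least half of replicates reach the limit but their mean does not; inactive means Under half of replicates reach the limit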;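 further: higher means more ATP so stronger rescue from cytokine killing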
T cruzi inh: blocks replication of Trypanosoma cruzi. actives 1.4% (n = 300,000). inhibition, % (concentration not given with the values). T. cruzi beta-gal in NIH3T3, luminescence, 90 h. AID 1885;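 active means mean inhibition across valid replicates above about 55%, limit read from the data; inconclusive means mean below that limit but half or more replicates reach it; inactive means mean below it, under half of replicates reach it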;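 further: signal also drops with host cell toxicity which is not excluded here; higher percent means less beta-gal luminescence so fewer parasites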
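Test system: β-gal T. cruzi (Tulahuen C4) inside NIH/3T3 cells / Quantity: 5,000 cells/well / Measured by: luminescence from GalScreen with 0.05% NP40, read after 60 min / Medium: DMEM plus 2% FBS / Measure: parasite load inhibition, % / Reagent: Tulahuen C4 trypomastigotes, 5000/well / Schedule: co-culture of at least 90 h after 3 h attachment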
Mdm2-MdmX inh: human Mdm2/MdmX binding inhibition; inhibition, % at 8 µM; actives 3% (n = 330,000); O15151+Q00987; AID 485346; SaOS-2 split-luciferase Mdm2/MdmX complementation, luminescence;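 active means inhibition of at least 50% at 8 µM in the primary screen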
Target sequence (O15151 whole entry, looked up): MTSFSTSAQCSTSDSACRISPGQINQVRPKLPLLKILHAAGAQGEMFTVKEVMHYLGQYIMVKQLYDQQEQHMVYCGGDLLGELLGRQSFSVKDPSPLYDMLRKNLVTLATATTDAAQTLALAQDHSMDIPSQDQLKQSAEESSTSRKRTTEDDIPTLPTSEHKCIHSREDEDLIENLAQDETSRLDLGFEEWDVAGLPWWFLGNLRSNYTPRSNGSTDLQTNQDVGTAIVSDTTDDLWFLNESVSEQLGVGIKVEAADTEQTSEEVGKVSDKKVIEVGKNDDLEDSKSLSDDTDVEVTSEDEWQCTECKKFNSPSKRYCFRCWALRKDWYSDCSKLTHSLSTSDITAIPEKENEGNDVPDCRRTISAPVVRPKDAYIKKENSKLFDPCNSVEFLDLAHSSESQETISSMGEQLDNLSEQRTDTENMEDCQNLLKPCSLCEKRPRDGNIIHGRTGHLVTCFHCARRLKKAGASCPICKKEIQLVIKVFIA
Target sequence (Q00987 whole entry, looked up): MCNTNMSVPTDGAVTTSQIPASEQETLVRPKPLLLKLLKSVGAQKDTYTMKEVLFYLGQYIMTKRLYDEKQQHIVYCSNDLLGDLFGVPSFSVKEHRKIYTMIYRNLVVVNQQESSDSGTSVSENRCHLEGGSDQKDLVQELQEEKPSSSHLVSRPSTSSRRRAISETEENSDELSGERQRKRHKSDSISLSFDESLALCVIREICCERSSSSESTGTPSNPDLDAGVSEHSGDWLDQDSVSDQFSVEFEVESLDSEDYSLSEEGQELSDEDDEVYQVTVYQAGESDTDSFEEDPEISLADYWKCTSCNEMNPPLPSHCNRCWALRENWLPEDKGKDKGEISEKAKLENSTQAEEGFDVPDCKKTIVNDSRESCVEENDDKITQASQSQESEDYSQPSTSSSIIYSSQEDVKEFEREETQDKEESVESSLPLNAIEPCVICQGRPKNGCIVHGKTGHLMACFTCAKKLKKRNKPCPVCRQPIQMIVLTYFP
Mdm2 MdmX conf: human Mdm2/MdmX binding inhibition, confirmed | shares compounds with Mdm2-MdmX inh | luminescent assay | inhibition, % at 8 µM | actives 55% (n = 10,000) | AID 489028; in the data active means inhibition above about 40%
Full FLuc ctr: full-length luciferase inhibition in Mdm2/MdmX counter-screen; shares compounds with Mdm2-MdmX inh; SaOS-2 full-length luciferase counterscreen, luminescence; inhibition, % at 8 µM; actives 77% (n = 6,200);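 active means mean inhibition at 8 µM reaching about 37%, which flags the compound as non-specific, limit read from the data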;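 further: p53-null SaOS-2 cells with luciferase driven by a doxycycline-inducible promoter; compound on cells about two nights before reading with doxycycline added after day one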
Numbers stand for hits; 0 = inactive; ? = inconclusive; - = no result shown.

SMILES	Lmaj promast	CSC inhib	SKKanGAS inh	Beta cell apopt	T cruzi inh	Mdm2-MdmX inh	Mdm2 MdmX conf	others
Cc1ccc(S(=O)(=O)NCCC(=O)Nc2ccc(S(=O)(=O)NC(C)C)cc2)cc1	-	0	0	0	0	0	-
N#C/C(=C/c1cn(-c2ccccc2)nc1-c1cccc(OCc2ccc(F)cc2)c1)C(=O)NCCCn1ccnc1	100	99	?	0	63	52	0
COC(=O)c1ccc2nc(NC(=O)CCS(=O)(=O)c3ccccc3)sc2c1	-	0	0	0	0	91.1	68.5	Full FLuc ctr=0
COc1ccccc1C/C(N)=N/OC(=O)c1cccc([N+](=O)[O-])c1C	0	0	0	0	0	57	0	Full FLuc ctr=102
C[C@@]12C(=O)Nc3ccccc3C(=O)N1[C@H]1c3cc(Br)ccc3OC[C@@H]1[C@@H]2c1ccccc1	-	0	-	0	-	63	53	Full FLuc ctr=0
O=C1c2cccc3cc(Br)cc(c23)C(=O)N1Nc1ccc(Br)cc1	0	0	0	0	0	73	63	Full FLuc ctr=74
Cc1[nH]c2ccccc2c1C(C[N+](=O)[O-])c1cccc(O)c1 (stereo not given)	0	-	0	0	0	0	-
C=CCn1c(NCc2ccccc2)nc2ccccc21	0	0	0	0	0	0	-
CCOC(=O)c1c(NC(C)=O)sc2c(OCCN(CC)CC)c(Br)ccc12	100	0	0	0	58	55	0
CCc1nc(NC(=O)NS(=O)(=O)c2ccccc2C(=O)OC)nc(OC)n1	0	0	0	0	0	0	-
COc1ccc(CCNC(=O)CS(=O)(=O)c2cn(CC(=O)N(C(C)C)C(C)C)c3ccccc23)cc1OC	-	0	0	0	0	0	-
COc1ccc(N/N=C(\C#N)C(N)=O)cc1	0	0	0	0	0	0	-
COc1ccc(C(CC(=O)NCC(OC)OC)NS(=O)(=O)c2ccc(Cl)cc2)cc1 (stereo not given)	0	0	0	0	0	0	-
Cc1ccc(C)c(N2N=C(C(=O)Nc3cccc(S(=O)(=O)N4CCCCC4)c3)CCC2=O)c1	-	-	-	0	-	0	-
CCOC(=O)c1[nH]c2c(c1C)C(=O)CC(c1ccco1)C2 (stereo not given)	0	0	0	0	0	60	59	Full FLuc ctr=84
Cc1cc2ccccn2c1C(=O)c1ccccc1F	-	0	0	0	0	0	-
CCCCCC(=O)N/N=C(\C)c1ccccn1	93.0	0	0	0	0	60.5	0
COc1ccc(C(=O)Nc2cccc3c2CCCC3)cc1	-	0	0	0	0	51.1	0	Full FLuc ctr=73.8
Cn1c(=O)c2c(SCC(=O)N3CCCc4ccccc43)nc(CC(C)(C)C)nc2n(C)c1=O	52	0	0	0	0	69	0
O=C(N/N=C/c1ccc(Sc2nc3ccccc3s2)c([N+](=O)[O-])c1)c1ccccn1	0	0	0	0	0	74	52	Full FLuc ctr=55
O=C(CNC(=O)c1cccc(S(=O)(=O)N2CCc3ccccc32)c1)Nc1ccc(F)c(F)c1F	-	-	-	-	-	81	84	Full FLuc ctr=62
O=C1C(Cc2ccccc2)Nc2ncnc(N3CCc4ccccc4C3)c2N1Cc1ccc(Cl)cc1 (stereo not given)	-	0	0	0	0	56	49	Full FLuc ctr=57
Cc1ccc(CCc2nnc(SCC(=O)Nc3ccccc3Cl)n2-c2ccccc2)o1	0	0	0	0	0	0	-
O=[N+]([O-])c1ccc(N2N=C(c3ccccc3)CC2c2ccccc2O)cc1 (stereo not given)	-	102	98	0	63	90	0	Full FLuc ctr=104
CCN1CCN(c2cc(C)c3cc(NC(=O)c4ccc5c(c4)OCO5)ccc3n2)CC1	100	0	0	0	0	71	50	Full FLuc ctr=84
SMILES	Lmaj promast	CSC inhib	SKKanGAS inh	Beta cell apopt	T cruzi inh	Mdm2-MdmX inh	Mdm2 MdmX conf	others
C=CCn1c(NCc2ccc(OC)cc2O)nc2ccccc21	-	0	0	0	0	0	-
Cc1c(NS(=O)(=O)c2cc(C(=O)NCc3ccco3)cc(Cl)c2Cl)c(=O)n(-c2ccccc2)n1C	-	-	0	0	0	0	-
O=C(NC(Cc1ccccc1)C(=O)O)C1CCN(S(=O)(=O)c2cccc(C(F)(F)F)c2)CC1 (stereo not given)	-	0	0	0	0	0	-
Cc1ccc(S(=O)(=O)Nc2ccccc2-c2nc3ccccc3[nH]c2=O)cc1	-	-	-	0	-	0	-
CN(c1ccccc1)S(=O)(=O)c1cccc(NC(=O)CSc2ncn[nH]2)c1	0	0	0	0	0	0	-
O=Cc1ccccc1-c1cn(CN2C(=O)c3ccccc3C2=O)nn1	-	0	0	0	0	0	-
CC1CCc2nc(NC(=O)CCSc3ccccc3)sc2C1 (stereo not given)	0	0	0	0	0	0	-
O=C(CCCl)N(Cc1nc2ccccc2c(=O)[nH]1)Cc1cccs1	0	0	0	0	0	0	-
O=C1CC(=C(c2ccccc2)c2ccccc2)C(=O)N1CCCCN1CCN(c2cccc(Cl)c2)CC1	0	113	0	0	0	60	0
Cc1ccc(-c2nnc(SCC(=O)Nc3ccccc3F)o2)cc1	0	0	0	0	0	80	67	Full FLuc ctr=0
COc1ccccc1CNCC(O)Cn1c2ccccc2c2ccccc21 (stereo not given)	100	0	0	103	0	90	67	Full FLuc ctr=50
CCOc1ccc(NC(=O)C2=NN(c3ccccc3)C(=O)CC2)cc1S(=O)(=O)N1CCCCC1	-	0	-	0	-	0	-
O=C(c1ccccc1)N1CCN(Cc2ccccc2Br)CC1	0	-	-	0	-	0	-
COc1cc2cc(Oc3ccc4ccc(=O)oc4c3)c(=O)oc2cc1OC(=O)/C=C/c1ccccc1	-	0	0	0	0	0	-
O=C(Nc1nc2ccccc2s1)c1ccc([N+](=O)[O-])o1	-	0	0	0	0	0	-
CC1CCC/C(=N\NC(=S)NCc2ccccc2)C1 (stereo not given)	0	0	0	0	0	0	-
CCOc1cc(CN2CCCCCC2)ccc1OC	-	0	0	0	0	0	-
Cc1cc(N/N=C/c2ccc(O)cc2)c2cccc(C)c2n1	-	0	0	0	0	66	0
C[C@@H]1CN([C@H](C)CO)C(=O)Cc2cc(NC(=O)Nc3ccccc3)ccc2O[C@@H]1CN(C)Cc1ccc2c(c1)OCO2	-	0	-	0	-	53	0
CC12CNCC(C)(CN(C(c3ccccc3)c3ccccc3)C1)C2	100.3	0	0	0	0	95.9	46.7	Full FLuc ctr=63.3
COC(=O)[C@]1(Cc2ccccc2)N[C@H](CN(C)C(=O)Nc2ccc(C(F)(F)F)cc2)[C@@H]2C(=O)N(Cc3ccccc3)C(=O)[C@@H]21	-	-	-	0	-	70	43	Full FLuc ctr=65
COc1ccc(NC(=O)C2CCCN(S(C)(=O)=O)C2)cc1OC (stereo not given)	-	0	0	0	0	0	-
COc1ccc(CCN(C(=S)Nc2ccccc2)C2CC(=O)N(c3ccccc3)C2=O)cc1 (stereo not given)	0	0	0	0	0	0	-
Cc1ccc(-n2nnnc2SCC(=O)Nc2ccc3c(c2)COC3=O)cc1C	0	0	0	0	0	51	0
COc1ccc(NC(=O)CSc2nnc(C3CC3)n2N)cc1	0	-	0	0	0	0	-
CN1C(=O)c2cccc3c(S(=O)(=O)Nc4ccccc4F)ccc1c23	-	0	0	0	0	51	0
CC(=O)c1sc(NC(=O)CCS(=O)(=O)c2ccc(Cl)cc2)nc1C	-	0	0	0	0	50.9	51.9	Full FLuc ctr=68.7
NS(=O)(=O)c1ccc(N2N=C(c3ccccc3)CC2c2cccc(F)c2)cc1 (stereo not given)	0	0	0	0	0	-	-
Cc1cccc(NC(=O)CSc2nc3ccccc3c(=O)n2CC2CCCO2)c1 (stereo not given)	-	0	-	0	-	0	-
